Data as given in ChEMBL document CHEMBL2069258, “Novel phosphoramidate prodrugs of N-acetyl-(D)-glucosamine with antidegenerative activity on bovine and human cartilage explants” (J Med Chem, 2012).

Key:
Cartilage tissue [1] = assay: Antidegenerative activity against bovine cartilage explant assessed as inhibition of IL1-induced of GAG release at 0.1 mM for 1 day before IL-1 treatment measured after 6 days by colorimetric analysis relative to control; assay type: functional; conditions: Bos taurus
How it was run: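 Articular cartilage explants from different cows, equilibrated 24 h, then cultured one day in DMEM + hydrolyzed lactalbumin + 50 μg/mL vitamin C + penicillin/streptomycin + ITS with or without compound (0.1 mM). GAG release then induced with 10 ng IL-1 and continued six days, medium changed every two days. Medium GAG measured by Blyscan colorimetric assay. GAG fold-increase versus minus-IL-1 control. Percent reduction relative to IL-1-only fold. Triplicates per experiment, mean of n experiments.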

[2] = Cytotoxicity against bovine articular chondrocytes assessed as cell viability at 1 mM by MTT assay relative to control; parameters: species or system Bos taurus; conditions: cattle, read-out: Activity
How it was run: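 Chondrocyte monolayer cultures exposed to compound in parallel with the explant experiments. Viability read by MTT, as percent of untreated control cells (100%). Mean of n experiments from different cows, each run in triplicate.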

[3] = Cytotoxicity against bovine articular chondrocytes assessed as cell viability at 0.1 mM by MTT assay relative to control; parameters: species or system Bos taurus; conditions: cattle, read-out: Activity
How it was run: (§1)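 Chondrocyte monolayers tested in parallel with the explant work. Viability measured by MTT and expressed as percent of untreated cells (no compound = 100%). Mean and SE over n experiments, each in triplicate.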

[4] = Antidegenerative activity against human cartilage explant assessed as inhibition of IL1-induced of GAG release at 10 uM for 1 day before IL-1 treatment measured after 6 days by colorimetric analysis relative to control; assay type: functional; conditions: Cartilage tissue
How it was run: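 Human cartilage explants, equilibrated 24 h, then cultured one day in DMEM + hydrolyzed lactalbumin + 50 μg/mL vitamin C + penicillin/streptomycin + ITS with compound. 10 ng IL-1 then added and culture continued six days, medium replaced every two days. Medium GAG measured by Blyscan colorimetric assay. Percent reduction = (mean control − mean sample release)/control × 100, against a 0.25% DMSO + IL-1 control.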

[5] = Cytotoxicity against human articular chondrocytes assessed as metabolic activity at 10 uM by WST-1 assay; conditions: read-out: Activity
Serum = assay: Stability of compound in human serum assessed as hydrolysis after 17 hrs by NMR analysis; assay type: ADME, cell-free
How it was run: (§2)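 Prodrug disappearance followed by NMR in guinea pig or human serum at 37 °C, pH 7.0. Half-life taken from the apparent first-order rate constant, by linear regression of pseudo-first-order plots of prodrug concentration versus time.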

[6] = Stability of compound in guinea pig serum assessed as hydrolysis after 17 hrs by NMR analysis; assay type: ADME, cell-free, Cavia porcellus; how it was run: as §2
Cartilage tissue [7] = assay: Antidegenerative activity against bovine cartilage explant assessed as inhibition of IL1-induced of GAG release at 10 mM for 1 day before IL-1 treatment measured after 6 days by colorimetric analysis relative to control; assay type: functional; conditions: Bos taurus
How it was run: (§3)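 Articular cartilage explants from different cows, equilibrated 24 h, then cultured 1 day in DMEM with hydrolyzed lactalbumin, 50 μg/mL vitamin C, penicillin/streptomycin and ITS, with or without compound. IL-1 10 ng added; medium changed every two days; harvested 6 days later. GAG in medium by Blyscan colorimetric assay. Fold increase over minus-IL-1 control used to derive % reduction versus IL-1-only fold. Triplicate per experiment; mean and SE over n cows.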

Cartilage tissue [8] = assay: Antidegenerative activity against bovine cartilage explant assessed as inhibition of IL1-induced of GAG release at 1 mM for 1 day before IL-1 treatment measured after 6 days by colorimetric analysis relative to control; assay type: functional; conditions: Bos taurus; how it was run: as §3
[9] = Cytotoxicity against bovine articular chondrocytes assessed as cell viability at 10 mM by MTT assay relative to control; parameters: species or system Bos taurus; conditions: cattle, read-out: Activity; how it was run: as §1
[10] = Cytotoxicity against human articular chondrocytes assessed as metabolic activity at 250 uM by WST-1 assay; conditions: read-out: Activity
How it was run: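 Metabolic activity measured by WST-1 in parallel with the human explant assay and reported as a percentage.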

[11] = Antidegenerative activity against human cartilage explant assessed as inhibition of IL1-induced of GAG release at 250 uM for 1 day before IL-1 treatment measured after 6 days by colorimetric analysis relative to control; assay type: functional; conditions: Cartilage tissue
How it was run: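 Human explants: 24 h equilibration, 1 day preincubation with compound in DMEM/lactalbumin/vitamin C/ITS medium, then IL-1 10 ng for 6 days with medium renewed every two days. Compounds dissolved in DMSO, with a 0.25% DMSO control. GAG released measured colorimetrically (Blyscan). % reduction = (mean control release − mean sample release)/control release × 100.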

Row | SMILES | inhibition at 100 µM (Cartilage tissue [1]) | viability at 100 µM [3] | inhibition at 10 µM [4] | viability at 10 µM [5] | other results
1 | CCOC(=O)CN(C)P(=O)(Oc1ccc(OC)cc1)O[C@H]1[C@H](O)[C@@H](CO)O[C@H](O)[C@@H]1NC(C)=O (stereo partly specified) | -24.9% | 32% | – | – | viability at 1000 µM [2]: 80%
2 | COc1ccc(OP(=O)(O[C@H]2[C@H](O)[C@@H](CO)O[C@H](O)[C@@H]2NC(C)=O)N2CCC[C@H]2C(=O)OC(C)C)cc1 (stereo partly specified) | 17.5% | 90% | 24.4% | 79.4% | –
3 | CCC(C)OC(=O)[C@@H]1CCCN1P(=O)(Oc1ccc(OC)cc1)O[C@H]1[C@H](O)[C@@H](CO)O[C@H](O)[C@@H]1NC(C)=O (stereo partly specified) | -4.4% | 96% | 27.1% | 53.9% | viability at 1000 µM [2]: 7%
4 | COc1ccc(OP(=O)(O[C@H]2[C@H](O)[C@@H](CO)O[C@H](O)[C@@H]2NC(C)=O)N2CCC[C@H]2C(=O)OC2CCCCC2)cc1 (stereo partly specified) | -9.6% | – | – | – | –
5 | CCC[C@H](NP(=O)(Oc1ccc(OC)cc1)O[C@H]1[C@H](O)[C@@H](CO)O[C@H](O)[C@@H]1NC(C)=O)C(=O)OCC (stereo partly specified) | 11.8% | 93% | – | – | –
6 | COc1ccc(OP(=O)(O[C@H]2[C@H](O)[C@@H](CO)O[C@H](O)[C@@H]2NC(C)=O)N2CCC[C@H]2C(=O)OC(C)(C)C)cc1 (stereo partly specified) | -8% | 91% | – | – | Stability (Serum): Stable; Stability [6]: Stable; viability at 1000 µM [2]: 5%
7 | COC(=O)[C@@H](NP(=O)(Oc1ccc(OC)cc1)O[C@H]1[C@H](O)[C@@H](CO)O[C@H](O)[C@@H]1NC(C)=O)C(C)C (stereo partly specified) | -4.4% | 96% | – | – | –
8 | COc1ccc(OP(=O)(O[C@H]2[C@H](O)[C@@H](CO)O[C@H](O)[C@@H]2NC(C)=O)N2CCC[C@H]2C(=O)OCc2ccccc2)cc1 (stereo partly specified) | – | – | 28.8% | 115% | –
9 | CCOC(=O)[C@@H]1CCCN1P(=O)(Oc1ccc(OC)cc1)O[C@H]1[C@H](O)[C@@H](CO)O[C@H](O)[C@@H]1NC(C)=O (stereo partly specified) | – | – | 38% | 66.4% | –
10 | CCCCOC(=O)[C@@H]1CCCN1P(=O)(Oc1ccc(OC)cc1)O[C@H]1[C@H](O)[C@@H](CO)O[C@H](O)[C@@H]1NC(C)=O (stereo partly specified) | – | – | 30.4% | 87.1% | –
11 | CCOC(=O)[C@@H]1CCCN1P(=O)(Oc1ccc(OC)cc1)O[C@H]1[C@H](O)[C@@H](NC(C)=O)[C@H](O)O[C@@H]1CO (stereo partly specified) | – | – | 17.4% | 107% | –
12 | COc1ccc(OP(=O)(N[C@@H](C)C(=O)OCc2ccccc2)O[C@H]2[C@H](O)[C@@H](CO)O[C@H](OC)[C@@H]2NC(C)=O)cc1 (stereo partly specified) | -19% | 78% | – | – | –
13 | COc1ccc(OP(=O)(N[C@H](C(=O)OCc2ccccc2)C(C)C)O[C@H]2[C@H](O)[C@@H](CO)O[C@H](OC)[C@@H]2NC(C)=O)cc1 (stereo partly specified) | 9.4% | 99% | – | – | –
14 | CCOC(=O)[C@@H]1CCCN1P(=O)(Oc1ccc(OC)cc1)O[C@H]1[C@H](O)[C@@H](CO)O[C@H](OC)[C@@H]1NC(C)=O (stereo partly specified) | -53.7% | 62% | – | – | –
15 | CCOC(=O)[C@@H](NP(=O)(Oc1ccc(OC)cc1)O[C@H]1[C@H](O)[C@@H](CO)O[C@H](OC)[C@@H]1NC(C)=O)C(C)C (stereo partly specified) | -52.5% | 85% | – | – | –
16 | CCOC(=O)CN(C)P(=O)(Oc1ccc(OC)cc1)O[C@H]1[C@H](O)[C@@H](CO)O[C@H](OC)[C@@H]1NC(C)=O (stereo partly specified) | -23.2% | 100% | – | – | –
17 | N[C@H]1C(O)O[C@H](CO)[C@@H](O)[C@@H]1O (stereo partly specified) [GLUCOSAMINE] | 0.8% | 106% | 10.3% | 107% | inhibition at 10000 µM (Cartilage tissue [7]): 19%; inhibition at 1000 µM (Cartilage tissue [8]): 3.4%; viability at 10000 µM [9]: 56%; viability at 1000 µM [2]: 88%; viability at 250 µM [10]: 85.3%; inhibition at 250 µM [11]: 14.1%
18 | CC(=O)N[C@@H]1[C@@H](O)[C@H](O)[C@@H](CO)O[C@H]1O [N-ACETYLGLUCOSAMINE] | 5.4% | 107% | – | – | inhibition at 10000 µM (Cartilage tissue [7]): 9.3%; inhibition at 1000 µM (Cartilage tissue [8]): -1%; viability at 10000 µM [9]: 61%; viability at 1000 µM [2]: 70%
